# Rows were chosen to be rich in hits. Some 1.8% of all compounds tested hit in one or more screens of this group.
# SKN-1 inh: blocks SKN-1 activity in C. elegans | C. elegans VP596 Pgst-4::GFP/RFP ratio, acrylamide-induced, 24 h | inhibition, % at 21.8 µM | 0.49% of 360,000 active | AID 624304;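 active = interference check ratio from 0.5 to 1.5 plus GFP to RFP signal ratio inhibition reaching or exceeding a fixed threshold, cut at about 30% in these data, passing the limit was not always enough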
# PABP1 MLLE inh: blocks PAM2 peptide binding to the PABP1 MLLE domain; GST-MLLE / FITC-PAM2 fluorescence polarization; inhibition, % at 20 µM; 0.36% of 360,000 active; in the data active = inhibition above about 35%, passing the limit was not always enough
# Target sequence (P11940 whole entry, looked up, the tested form may be a part): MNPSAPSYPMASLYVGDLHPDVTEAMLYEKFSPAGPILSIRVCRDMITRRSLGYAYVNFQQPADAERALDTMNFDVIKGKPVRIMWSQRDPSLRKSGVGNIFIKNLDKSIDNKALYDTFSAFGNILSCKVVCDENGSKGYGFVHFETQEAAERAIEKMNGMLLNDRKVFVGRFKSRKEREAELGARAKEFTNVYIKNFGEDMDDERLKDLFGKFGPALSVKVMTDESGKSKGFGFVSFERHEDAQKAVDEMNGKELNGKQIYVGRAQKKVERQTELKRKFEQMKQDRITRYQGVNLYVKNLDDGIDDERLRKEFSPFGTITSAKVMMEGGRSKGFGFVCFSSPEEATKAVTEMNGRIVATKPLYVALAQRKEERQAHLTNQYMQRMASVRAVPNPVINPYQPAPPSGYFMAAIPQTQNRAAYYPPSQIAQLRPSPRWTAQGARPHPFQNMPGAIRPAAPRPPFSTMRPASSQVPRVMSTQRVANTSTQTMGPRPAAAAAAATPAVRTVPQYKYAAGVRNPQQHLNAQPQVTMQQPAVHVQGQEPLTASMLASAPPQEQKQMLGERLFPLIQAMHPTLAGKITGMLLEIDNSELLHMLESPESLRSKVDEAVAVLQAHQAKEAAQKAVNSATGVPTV
# eIF4H FP inh: inhibitors of RNA binding by human eIF4H; Q15056; eIF4H fluorescence polarization binding assay; inhibition, % at 35 µM; 0.94% of 290,000 active;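 note: calls also rest on retests at 20 µM and on dose response follow-up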
# PABP polyA inh: PABP-poly(A) binding inhibition; calls only at 35 µM; P11940; PABP-poly(A) RNA binding, fluorescence polarization; 1% of 290,000 active;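 note: calls also rest on retests at 20 µM and on dose response follow-up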
# MT1-MMP act inh: inhibitors of human MT1-MMP activation | HT1080 RFP-PRO-GFP cells, GFP/RFP ratio fluorescence, overnight; percent of plate control window, DMSO zero | GFP/RFP ratio change, % at 20 µM | 0.061% of 360,000 active | AID 651647;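 active = GFP/RFP ratio change of at least 30% with cell ATP level not reduced by more than half and red fluorescence within 50% of control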
#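 Assay system: HT1080 RFP-PRO-GFP cells | Dosing: 20 µM single dose, 1% DMSO | Incubation: Cells overnight before dosing, compound overnight, 37 °C, 5% CO2 | Evaluation: GFP/RFP fluorescence ratio | Control set: DMSO-only wells and HT1080 RFP-L50D-GFP cell wells as references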
# Hits are given with their value; – = inactive; ? = inconclusive; · = no result shown; + = active, no number. Unless noted, the rule behind the calls is not given here.
SMILES,SKN-1 inh,PABP1 MLLE inh,eIF4H FP inh,PABP polyA inh,MT1-MMP act inh
CC1CC(=O)c2c(cc3c(-c4c(O)cc(O)c5c(O)c6c(cc45)OC(C)CC6=O)c(O)cc(O)c3c2O)O1 (stereo unspecified),–,–,100,+,–
Cc1ccc(C(=O)NCC(=O)NCc2ccc(Cl)cc2)s1,–,–,·,·,–
CC(C)(C)CN1CCN(Cc2c[nH]c3ccccc23)CC1CCO (stereo unspecified),–,–,–,–,–
COc1cc(/C=N/NC(=O)c2cc(O)cc(O)c2)ccc1OC(=O)c1ccccc1,–,–,81.4,+,–
CC(c1ccccc1)C1CC(=O)N(c2ccc(C(=O)O)cc2)C1=O (stereo unspecified),–,–,–,–,–
Cn1c(COc2ccccc2)nnc1SCC(=O)Nc1ccc2c(c1)OCO2,–,–,–,–,–
CCOC(=O)Cc1csc(NC(=S)NC(=O)c2ccccc2)n1,–,–,–,–,–
CCOc1ccc(NCc2cc3cc(OC)ccc3[nH]c2=O)cc1,–,–,35.0,+,–
CC(=O)C1=C(C)NC(SCC(=O)c2ccc(Cl)c(Cl)c2)=C(C#N)C1c1ccco1 (stereo unspecified),–,–,71,+,–
CCn1c(SCc2ccccc2Cl)nc2nc3c(cc2c1=O)CCCC3,–,–,+,+,–
COc1ccc(C(=O)Cn2nnc(-c3ccccc3NC(=O)C3CCCCC3)n2)cc1,–,–,–,+,–
CCOC(=O)C(CSCC(=O)c1ccc(Cl)cc1Cl)NC(=O)OC(C)(C)C (stereo unspecified),36,49,–,–,–
O=C(NC1CCCC1)c1cnn2c(C(F)(F)F)cc(-c3ccco3)nc12,–,–,–,–,–
CN1C(=O)c2ccccc2NC(=O)[C@]12O[C@@H]2c1cccc(O)c1,–,–,88.4,–,–
Cc1cc(C)cc(C(=O)N/N=C/c2ccoc2)c1,–,–,–,–,–
CN(C(=O)C1CCC(=O)N(Cc2cccc(F)c2)C1)C1CCCCC1 (stereo unspecified),–,–,–,–,–
C(=Cc1c[nH]c2ccccc12)c1ccc2ccccc2n1,–,–,·,·,–
COc1ccc(N2Cc3ccc(C(=O)N/N=C\c4ccc(O)cc4O)cc3C2)cc1,·,·,64.7,–,·
CCOC(=O)CSC1=C(C#N)C(c2ccccc2F)C(C(C)=O)=C(C)N1 (stereo unspecified),–,–,50,?,–
COc1ccccc1NCC(=O)NC(=O)NC1CCCCC1,–,–,·,·,–
CC(C)c1nnc(NC(=O)C2CCCO2)s1 (stereo unspecified),–,–,–,–,–
COC1=C(c2ccccc2)C(=O)c2ccccc2C1=O,–,49,–,–,–
Cc1sc2nc(CSc3nc4ccccc4c(=O)n3CCCN3CCOCC3)[nH]c(=O)c2c1C,–,–,?,+,–
CCc1ccc(OCC(=O)NNC(=O)c2cc(S(=O)(=O)N(C)C)ccc2N2CCCC2)cc1,–,–,·,·,–
COc1ccc(C2OC34CCCCC3C(C#N)(C#N)C2(C#N)C(=N)O4)cc1 (stereo unspecified),–,–,?,?,–
SMILES,SKN-1 inh,PABP1 MLLE inh,eIF4H FP inh,PABP polyA inh,MT1-MMP act inh
O=C(Sc1cccc2cccnc12)c1ccccc1Br,–,36.9,–,–,–
COc1cccc2c(=O)n(CC(=O)Nc3ccc(F)cc3)ccc12,–,–,–,–,–
CC(C)Sc1nc(N)nc(-c2cccs2)c1C#N,40,–,–,–,–
CC1CN(S(=O)(=O)c2cccc(C(=O)OCc3cc(=O)oc4cc(O)ccc34)c2)CC(C)O1 (stereo unspecified),–,–,–,–,–
c1ccc(-c2noc(-c3cccc4ccccc34)n2)cc1,37,–,–,–,–
CCNC(=O)C1(C)CCN(C(=O)c2ccc3snnc3c2)C1 (stereo unspecified),–,–,·,·,–
Nc1nnc(CC(=O)N/N=C\c2ccc(-c3cccc(Cl)c3)o2)s1,–,–,–,–,–
COc1cccc2c(=O)n(CC(=O)Nc3ccccc3F)ccc12,–,–,?,+,–
Cc1ccc(/C=N/c2sc3c(c2C(N)=O)CCCC3)o1,–,–,74,–,–
O=C(CCN1C(=O)C2CC=C(Cl)CC2C1=O)NCc1ccco1 (stereo unspecified),–,–,–,–,–
CN(C)c1oc(-c2ccco2)nc1C#N,59,–,–,–,–
CCCCCC(=O)N1C[C@H](O)[C@@H](n2cc(C3CC3)nn2)C[C@@H]1c1ccc(Cl)cc1,–,–,·,·,–
COC(=O)c1c(C)[nH]c(O)c1C=Nc1ccc(C#N)cc1,46,–,–,–,–
CCOC(=O)Cc1csc(NC(=S)NC(=O)c2ccccc2Br)n1,–,39,–,–,–
CCOc1cc(CNC2CCCC2)cc(Cl)c1OCc1ccc(F)cc1,75,–,–,–,–
CCCCCc1c(O)nc(SCCN(CC)CC)[nH]c1=O,–,–,+,+,–
CCC(=O)N1CCc2cc(Br)cc(S(=O)(=O)N3CCC(C(=O)NC(C)C)CC3)c21,–,–,–,–,–
CCOC(=O)N1CCN(c2cc(NCCC(=O)O)c3c4c(onc24)-c2ccccc2C3=O)CC1,–,–,85.7,+,–
Cc1ccc2c(c1)N1C(=O)c3ccccc3C1C1=C(CC(C)(C)CC1=O)N2 (stereo unspecified),–,–,+,–,–
O=[N+]([O-])c1ccc(COc2cccc3cccnc23)cc1,36,–,–,–,–
CCOC(=O)c1cc(CC)sc1/N=C/C1=C(O)CCCC1=O,–,–,–,+,–
O=C(N/N=C\c1cccnc1)c1ccc(Br)s1,–,–,–,–,–
C=CCNC(=S)N/N=C(\C)c1cccc(OC)c1,–,40,–,–,–
Cc1ccc(NC(=O)CNC(=O)Cc2cccc3ccccc23)nc1,–,–,–,–,–
CC(O)c1n(C)c(Cl)c[n+]1C (stereo unspecified),–,–,–,+,–
SMILES,SKN-1 inh,PABP1 MLLE inh,eIF4H FP inh,PABP polyA inh,MT1-MMP act inh
Cc1ccccc1C(=O)Nc1ccnn1C1CCN(Cc2ccc(CO)o2)CC1,–,–,–,–,–
O=C1CCCN1CCCNc1nc(NCc2ccccc2)nc2ccsc12,–,–,·,·,–
CCCCn1c(NC(=O)c2ccco2)c(S(=O)(=O)c2ccc(C)cc2)c2nc3ccccc3nc21,–,–,–,–,–
CCOC(=O)c1ccc[n+](CC(=O)c2ccccc2)c1,–,–,59.0,+,–
CCOC(=O)CN1C(=O)S/C(=C/c2ccco2)C1=O,–,–,–,–,–
O=C1c2ccccc2C(=O)c2c([N+](=O)[O-])ccc(O)c21,37,–,–,–,–
Cc1nc2ccccc2c(=O)n1N(c1ccccc1)c1ccccc1,–,–,–,–,–
CCCCNC(=S)NCc1ccc2c(c1)cc(C)n2C,–,–,–,–,–
S=C(Nc1ccc2c(c1)OCO2)Nc1ccc2c(c1)OCO2,–,–,111.8,+,–
O=C1C2CC=C(Cl)CC2C(=O)N1CN(Cc1ccco1)CN1C(=O)C2CC=C(Cl)CC2C1=O (stereo unspecified),–,–,65.8,+,–

# High-throughput results deposited in PubChem by Sanford-Burnham Center for Chemical Genomics.
